Values joined by “and” are separate entries in the source; they are usually repeats but may differ in a detail not shown here. Identical values can stand only once. Active and inactive are the calls of the source. The rule behind the calls is not given here.
What was measured:
[1] = target: T1, Tyrosine-protein phosphatase non-receptor type 1 (Homo sapiens, UniProt P18031); assay: Mixed-competitive inhibition of human recombinant PTP1B using p-nitrophenylphosphate as substrate by Lineweaver-Burk plot analysis
T1 sequence (P18031 whole entry): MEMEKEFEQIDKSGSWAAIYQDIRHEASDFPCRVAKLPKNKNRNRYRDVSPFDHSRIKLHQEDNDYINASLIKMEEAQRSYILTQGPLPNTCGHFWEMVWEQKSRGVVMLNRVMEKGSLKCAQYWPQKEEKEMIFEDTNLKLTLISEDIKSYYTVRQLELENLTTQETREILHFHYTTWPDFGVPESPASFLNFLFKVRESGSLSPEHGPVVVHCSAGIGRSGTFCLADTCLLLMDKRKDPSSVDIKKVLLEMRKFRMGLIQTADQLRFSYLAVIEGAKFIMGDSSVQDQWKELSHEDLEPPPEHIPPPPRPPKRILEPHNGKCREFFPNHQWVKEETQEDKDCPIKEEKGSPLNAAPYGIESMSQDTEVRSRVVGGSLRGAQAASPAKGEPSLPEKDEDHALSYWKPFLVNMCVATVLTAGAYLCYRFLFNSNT

[2] = target: T1, Tyrosine-protein phosphatase non-receptor type 1; assay: Inhibition of human recombinant PTP1B using p-nitrophenylphosphate as substrate
Procedure, shortened: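 Human recombinant PTP1B in 50 mM citrate pH 6.0, 0.1 M NaCl, 1 mM EDTA, 1 mM DTT, ± sample, preincubated 10 min at 37 °C. Substrate 2 mM p-NPP, then 20 min at 20 °C, stopped with NaOH, A405. Blank without enzyme corrects for non-enzymatic hydrolysis. IC50 by regression, mean ± SD of three replicates.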

[3] = test system: 3T3-L1 (Mus musculus); assay: Induction of 2-NBDG uptake in mouse 3T3-L1 adipocyte cells at 5 uM after 24 hrs measured after 30 mins of 2-NBDG by fluorescence assay
[4] = Cytotoxicity against mouse NIH/3T3 cells at 50 uM after 48 hrs by MTT assay; details: nih3t3, 48 h
[5] = target: T1, Tyrosine-protein phosphatase non-receptor type 1; assay: Noncompetitive inhibition of human recombinant PTP1B using p-nitrophenylphosphate as substrate by Lineweaver-Burk plot analysis
[6] = target: T1, Tyrosine-protein phosphatase non-receptor type 1; assay: Uncompetitive inhibition of human recombinant PTP1B using p-nitrophenylphosphate as substrate by Lineweaver-Burk plot analysis

| Ki [1] | IC50 [2] | Ki [5] [µM] | Ki [6] [µM] | SMILES | Activity [3] | Activity [4] |
| --- | --- | --- | --- | --- | --- | --- |
| 3 µM and 13.9 µM | 4.6 µM and 15.9 µM | – | – | O=C1C=CC(=C(c2ccc(O)cc2)c2c(-c3ccc(O)cc3)ccc(CO)c2C#Cc2ccc(O)cc2)C=C1 | Active | Non-toxic |
| – | 21.6 µM | 10.3 | – | OCc1ccc(-c2ccc(O)cc2O)c(C(O)(c2ccc(O)cc2)c2ccc(O)cc2)c1C#Cc1ccc(O)cc1 | Active | Non-toxic |
| – | 19.4 µM | – | 15.1 | COCc1ccc(-c2ccc(O)cc2O)c(C(O)(c2ccc(O)cc2)c2ccc(O)cc2)c1C#Cc1ccc(O)cc1 | Active | Non-toxic |

The remaining lines, values behind:

| SMILES | Ki [1] | IC50 [2] | Ki [5] [µM] | Ki [6] [µM] | Activity [3] | Activity [4] |
| --- | --- | --- | --- | --- | --- | --- |
| O=C(O)c1nnc(-c2ccc(-c3ccccc3)cc2)o1 | – | 0.7 µM | – | – | – | – |
| COc1ccc(C(=C2C=CC(=O)C=C2)c2c(-c3ccc(O)cc3)ccc(CO)c2C#Cc2ccc(O)cc2)cc1 | 8.9 µM | 11.5 µM | – | – | Active | – |
